The values below come from ChEMBL document CHEMBL1221296, “New synthetic flavone derivatives induce apoptosis of hepatocarcinoma cells” (Bioorg Med Chem, 2010).

Active and inactive are the calls of the source. The rule behind the calls is not given here. Where only a bound is given, the exact number is not on record here.

Usually IC50 stands for the concentration at which inhibition is half-maximal.

In test [1] the test system is HepG2. Briefly: Cytotoxicity against human HepG2 cells by MTT assay. Type of test: functional, cell-based. The gist of the method:
(§1)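 Cells grown in DMEM with 10% FBS, penicillin and streptomycin at 37 °C under 5% CO₂. Seeded at 5 × 10³ per 100 µl per well and exposed to compound at 0.5–50 µM for 72 h. MTT (5 mg/ml) added for 5 h, formazan dissolved in DMSO, absorbance read at 490 nm. IC₅₀ is the concentration giving 50% growth inhibition; means of three independent determinations.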
On the technique in general: Tetrazolium dyes change colour on reduction, which living cells bring about.

The subject of test [2] is HepG2. The test is described as follows: Cell cycle arrest in human HepG2 cells assessed as accumulation at subG0 phase at 25 uM after 36 hrs by FACSan flow cytometry. Type of test: functional. The procedure, abridged:
(§2)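 Cells were treated for 36 h, then washed twice in ice-cold PBS and fixed overnight in 70% ethanol at 4 °C. They were resuspended at 5 × 10⁵/ml in propidium iodide (50 µg/ml in 0.1% sodium citrate, 0.03% v/v Nonidet P-40) and held 30 min on ice. DNA-content histograms were read by FACScan flow cytometry, with sub-G₀ scored as apoptotic.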

Another test has as its system HeLa. The test is described as follows: Growth inhibition of human HeLa cells after 72 hrs by MTT assay. Type of test: functional, cell-based. The gist of the method: as §1
Test [3] deals with HepG2. Briefly: Cell cycle arrest in human HepG2 cells assessed as accumulation at G2 phase at 10 uM after 36 hrs by FACSan flow cytometry. In kind it is functional. The gist of the method:
as §2
In general terms: Flow cytometry measures light scatter and fluorescence of single cells or particles in a stream.

Test [4] has as its system HepG2. Briefly: Cell cycle arrest in human HepG2 cells assessed as accumulation at S phase at 10 uM after 36 hrs by FACSan flow cytometry. Type of test: functional. The procedure, abridged:
as §2

For another test, the system named is MCF7. The test is described as follows: Growth inhibition of human MCF7 cells after 72 hrs by MTT assay. In kind it is functional, cell-based. The settings on record: MCF7, 72 h. The gist of the method:
as §1

Test [5] is described as follows: Growth inhibition of human CNE1 cells after 72 hrs by MTT assay. The following applies: CNE. Type of test: functional, cell-based. The gist of the method:
as §1

A short description of test [6]: Growth inhibition of human CNE2 cells after 72 hrs by MTT assay. Type of test: functional, cell-based. The following applies: CNE-2, 72 h. The procedure, abridged: as §1
The test system of test [7] is HepG2. Briefly: Induction of apoptosis in human HepG2 cells assessed as DNA fragmentation at 10 uM after 36 hrs by agarose gel electrophoresis. Type of test: functional, cell-based. The procedure, abridged:
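HepG-2 cells (1 × 10⁶) exposed to 0, 5, 10, 25 and 50 µM for 36 h, then trypsinized and lysed in 10 mM Tris–HCl pH 7.4, 10 mM EDTA, 0.5% Triton X-100 and proteinase K (200 µg/ml). DNA isolated by organic extraction, run on 2% agarose and stained with ethidium bromide to detect laddering.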

Test [8] has as its system HepG2. The test is described as follows: Induction of apoptosis in human HepG2 cells assessed as change in cellular morphology at 10 uM after 36 hrs […]. Type of test: functional, cell-based.
Test [9] relates to HepG2. Briefly: Cell cycle arrest in human HepG2 cells assessed as accumulation at G1 phase at 5 uM after 36 hrs by FACSan flow cytometry. In kind it is functional. The gist of the method:
as §2

In test [10] the test system is HepG2. Briefly: Cell cycle arrest in human HepG2 cells assessed as accumulation at subG0 phase at 5 uM after 36 hrs by FACSan flow cytometry. Type of test: functional. The procedure, abridged:
as §2

Test [11] has as its system HepG2. The test is described as follows: Cell cycle arrest in human HepG2 cells assessed as accumulation at G2 phase at 5 uM after 36 hrs by FACSan flow cytometry. In kind it is functional. The gist of the method: as §2
Test [12] deals with HepG2. The test is described as follows: Cell cycle arrest in human HepG2 cells assessed as accumulation at S phase at 5 uM after 36 hrs by FACSan flow cytometry. In kind it is functional. The gist of the method:
as §2

In test [13] the test system is HepG2. The test is described as follows: Cell cycle arrest in human HepG2 cells assessed as accumulation at subG0 phase at 10 uM after 36 hrs by FACSan flow cytometry. Type of test: functional. The procedure, abridged:
as §2

For test [14], the system named is HepG2. The test is described as follows: Cell cycle arrest in human HepG2 cells assessed as accumulation at G1 phase at 10 uM after 36 hrs by FACSan flow cytometry. Type of test: functional. The gist of the method: as §2
The subject of test [15] is HepG2. The test is described as follows: Cell cycle arrest in human HepG2 cells assessed as accumulation at G1 phase at 25 uM after 36 hrs by FACSan flow cytometry. Type of test: functional. The gist of the method: as §2
Test [16] has as its system HepG2. Briefly: Cell cycle arrest in human HepG2 cells assessed as accumulation at G2 phase at 25 uM after 36 hrs by FACSan flow cytometry. In kind it is functional. The gist of the method:
as §2

Test [17] has as its system HepG2. Briefly: Cell cycle arrest in human HepG2 cells assessed as accumulation at S phase at 25 uM after 36 hrs by FACSan flow cytometry. Type of test: functional. The procedure, abridged:
as §2

Test [18] has as its system HepG2. Briefly: Cell cycle arrest in human HepG2 cells assessed as accumulation at subG0 phase at 50 uM after 36 hrs by FACSan flow cytometry. In kind it is functional. The gist of the method: as §2
The test system of test [19] is HepG2. The test is described as follows: Cell cycle arrest in human HepG2 cells assessed as accumulation at G1 phase at 50 uM after 36 hrs by FACSan flow cytometry. In kind it is functional. The gist of the method: as §2
The subject of test [20] is HepG2. Briefly: Cell cycle arrest in human HepG2 cells assessed as accumulation at G2 phase at 50 uM after 36 hrs by FACSan flow cytometry. In kind it is functional. The procedure, abridged:
as §2

Test [21] has as its system HepG2. The test is described as follows: Cell cycle arrest in human HepG2 cells assessed as accumulation at S phase at 50 uM after 36 hrs by FACSan flow cytometry. Type of test: functional. The gist of the method:
as §2

Test [22] relates to HepG2. The test is described as follows: Induction of apoptosis in human HepG2 cells assessed as caspase 3 activation at 50 uM after 2 to 24 hrs. Type of test: functional, cell-based. The gist of the method: (§3)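 HepG-2 cells were treated for 0, 2, 4, 8, 14 and 24 h. Lysates were made on ice and cleared at 20,000g, 4 °C, and protein was measured by Bradford. 0.1 mg protein was incubated 2 h at 37 °C with Ac-DEVD-pNA (caspase-3), Ac-IETD-pNA (caspase-8) or Ac-LEHD-pNA (caspase-9), and pNA release was read at 405 nm.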

In test [23] the test system is HepG2. Briefly: Induction of apoptosis in human HepG2 cells assessed as caspase 8 activation at 50 uM after 2 to 24 hrs. In kind it is functional, cell-based. The procedure, abridged: as §3
The subject of test [24] is HepG2. Briefly: Induction of apoptosis in human HepG2 cells assessed as caspase 9 activation at 50 uM after 2 to 24 hrs. Type of test: functional, cell-based. The gist of the method:
as §3

In test [25] the test system is HepG2. Briefly: Induction of apoptosis in human HepG2 cells assessed as decrease in Bcl2 mRNA expression after 26 hrs by RT-PCR. Type of test: functional, cell-based. The gist of the method: (§4)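 HepG-2 cells treated at 0, 5, 10, 25 and 50 µM for 26 h. cDNA made from 1 µg total RNA and amplified for Bcl-2 and Bax over 30 cycles (98 °C 15 s, 57 °C 10 s, 72 °C 35 s), with GAPDH as control. Results expressed as fold change relative to control.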

Test [26] concerns HepG2. The test is described as follows: Induction of apoptosis in human HepG2 cells assessed as increase in […] mRNA expression after 26 hrs by RT-PCR. In kind it is functional, cell-based. The gist of the method: as §4

In turn, `COc1ccccc1-c1cc(=O)c2cc(C(C)C)ccc2o1` showed an IC50 in the test on HepG2 [1] of 5.4 µM.

As for `CC(C)c1ccc2oc(-c3ccccc3)cc(=O)c2c1`, in the test on HepG2 [1], the IC50 stood at 6.4 µM.

For `O=c1cc(C2CCCC2)oc2ccc(Cl)cc12`, the half-inhibitory concentration (IC50) in the test on HepG2 [1] came to 13.4 µM.

In turn, `CC(C)c1ccc2oc(-c3ccc([N+](=O)[O-])cc3)cc(=O)c2c1` showed an IC50 in the test on HepG2 [1] of over 50 µM.

Regarding `COc1ccc(-c2cc(=O)c3cc(C(C)C)ccc3o2)cc1`, the IC50 in the test with HepG2 [1] turned out to be 9.9 µM.

In the test with HepG2 [1], `O=c1cc(C2CCCCC2)oc2c1ccc1ccccc12` came in with an IC50 of 2.9 µM.

With `COc1cc(OC)cc(-c2cc(=O)c3cc(Cl)ccc3o2)c1`, the 50% inhibitory concentration (IC50) was 1.1 µM in the test on HepG2 [1]; 3 µM in the test with HeLa; 7.4 µM in the test with MCF7; 10.4 µM in [5]; 12.9 µM in test [6]. Further, the Activity in the test on HepG2 [2] is reported as 55.83%; in the test on HepG2 [3], 13.47%; with HepG2 [4], 13.32%; with HepG2 [9], 41.67%; in the test with HepG2 [10], 21.54%; in the test with HepG2 [11], 16.47%. Moreover, the Activity in the test on HepG2 [12] is recorded as 20.32%; in the test on HepG2 [13] it was 34.54%; in the test with HepG2 [14], 38.67%; in the test on HepG2 [15], 23.38%; in the test on HepG2 [16], 11.47%; in the test with HepG2 [17], 9.32%. Also, the Activity in the test on HepG2 [18] is 79.32%; in the test with HepG2 [19] it was 11.52%; in the test on HepG2 [20], 5.69%; with HepG2 [21], 3.47%; in the test on HepG2 [25], “Dose-dependent effect”. In addition, the outcome in the test with HepG2 [7], with HepG2 [8], in the test on HepG2 [22], with HepG2 [23], in the test with HepG2 [24] and in the test with HepG2 [26] was Active.

With `CC(C)c1ccc2oc(C3CCCC3)cc(=O)c2c1`, in the test on HepG2 [1], the IC50 worked out at 8.6 µM.

In turn, `O=c1cc(C2CCCC2)oc2c1ccc1ccccc12` came in with a concentration for half-maximal inhibition (IC50) with HepG2 [1] of 6.1 µM.

`O=c1cc(C2CCCCC2)oc2ccc(Cl)cc12` came in with an IC50 in the test with HepG2 [1] of 20 µM.

The molecule `CC(C)c1ccc2oc(-c3cccc([N+](=O)[O-])c3)cc(=O)c2c1` returned a half-maximal inhibitory concentration (IC50) in the test with HepG2 [1] of over 50 µM.

For `COc1cccc(-c2cc(=O)c3cc(C(C)C)ccc3o2)c1`, in the test with HepG2 [1], the 50% inhibitory concentration (IC50) is 2.1 µM.

In the test on HepG2 [1], `CC(C)c1ccc2oc(C3CCCCC3)cc(=O)c2c1` displayed an IC50 of 18 µM.

The molecule `COc1cc(-c2cc(=O)c3cc(C(C)C)ccc3o2)cc(OC)c1OC` yielded an IC50 in the test on HepG2 [1] of 3.6 µM.
